We go through three compounds from ChEMBL document CHEMBL4038305, “Benzoxaborole Antimalarial Agents. Part 5. Lead Optimization of Novel Amide Pyrazinyloxy Benzoxaboroles and Identification of a Preclinical Candidate” (J Med Chem, 2017).

In data set [1] the test system is Plasmodium berghei. Description: Antimalarial activity against Plasmodium berghei infected in Swiss Webster mouse assessed as mouse survival rate at 11 mg/kg administered once daily via oral gavage for 4 consecutive days beginning 1 hr after infection measured on day 10 post infection relative to control. It is filed as functional. The procedure, abridged: (§1)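 Mice given an intraperitoneal injection of P. berghei-infected erythrocytes taken from a previously infected animal. Oral dosing once daily for 4 consecutive days, starting 1 h after infection. Vehicle: polyethylene glycol 300/propylene glycol/water (weight ratio 55/25/20). Percent survival recorded daily from day 4 to day 20. Chloroquine 30 mg/kg and vehicle-only groups served as controls.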

In data set [2] the test system is Plasmodium berghei. Description: Antimalarial activity against Plasmodium berghei infected in Swiss Webster mouse assessed as mouse survival rate at 3 mg/kg administered once daily via oral gavage for 4 consecutive days beginning 1 hr after infection measured on day 4 post infection relative to control. It is filed as functional. An outline of the steps: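 P. berghei-infected erythrocytes taken from a previously infected mouse were injected intraperitoneally. Oral dosing, once daily for 4 consecutive days, began 1 h after infection, in polyethylene glycol 300/propylene glycol/water (55/25/20 by weight). Chloroquine at 30 mg/kg was the positive control, with a vehicle-only group. Percent survival was recorded daily from day 4 to day 20.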

Data set [3] has as its system Plasmodium berghei. Description: Antimalarial activity against Plasmodium berghei infected in Swiss Webster mouse assessed as mouse survival rate at 1 mg/kg administered once daily via oral gavage for 4 consecutive days beginning 1 hr after infection measured on day 8 post infection relative to control. The class given is functional. An outline of the steps: as §1

Data set [4] in a line: AUC (0 to infinity) in Beagle dog at 5 mg/kg, po via gavage by HPLC/MS analysis. The class given is ADME, organism-based, Canis lupus familiaris. On the set-up: dose 5 mg/kg, time infinity, route oral. As to conditions: in vivo.
The nature of data set [5]: AUC (0 to infinity) in Beagle dog at 5 mg/kg, iv by HPLC/MS analysis. The class given is ADME, organism-based, Canis lupus familiaris. Also on record: dose 5 mg/kg, time infinity, route intravenous. To be noted: in vivo.
The test system of data set [6] is Plasmodium falciparum. Description: Antimalarial activity against Plasmodium falciparum 7G8 infected in human erythrocytes assessed as reduction in [3H]-hypoxanthine incorporation preincubated for 24 hrs followed by [3H]-hypoxanthine addition measured after 24 hrs by scintillation counting method. The class given is functional, cell-based.
Data set [7] concerns Salmonella typhimurium. Nature of the data set: Genotoxicity in Salmonella typhimurium TA98 assessed as number of revertants per plate at 5 ug/plate in presence of rat liver S9 fraction by Ames test (reference value: 19 +/- 8). The class given is toxicity. To be noted: salmonella enterica subsp. enterica serovar typhimurium.
Data set [8] concerns Salmonella typhimurium. Nature of the data set: Genotoxicity in Salmonella typhimurium TA98 assessed as number of revertants per plate at 15 ug/plate in presence of rat liver S9 fraction by Ames test (reference value: 19 +/- 8). The class given is toxicity. As to conditions: salmonella enterica subsp. enterica serovar typhimurium. A general note: In the Ames test, an excess of revertant colonies over the control signals mutagenicity.

Data set [9] concerns Salmonella typhimurium. Description: Genotoxicity in Salmonella typhimurium TA100 assessed as number of revertants per plate at 1.5 ug/plate in presence of rat liver S9 fraction by Ames test (reference value: 141 +/- 1). It is filed as toxicity. To be noted: salmonella enterica subsp. enterica serovar typhimurium.
Data set [10] relates to Salmonella typhimurium. Nature of the data set: Genotoxicity in Salmonella typhimurium TA100 assessed as number of revertants per plate at 500 ug/plate in presence of rat liver S9 fraction by Ames test (reference value: 141 +/- 1). The class given is toxicity. As to conditions: salmonella enterica subsp. enterica serovar typhimurium.
In data set [11] the test system is Salmonella typhimurium. Description: Genotoxicity in Salmonella typhimurium TA1535 assessed as number of revertants per plate at 15 ug/plate in absence of rat liver S9 fraction by Ames test (reference value: 10 +/- 3). It is filed as toxicity. As to conditions: salmonella enterica subsp. enterica serovar typhimurium.
Data set [12] deals with Salmonella typhimurium. Nature of the data set: Genotoxicity in Salmonella typhimurium TA1535 assessed as number of revertants per plate at 500 ug/plate in absence of rat liver S9 fraction by Ames test (reference value: 10 +/- 3). The class given is toxicity. As to conditions: salmonella enterica subsp. enterica serovar typhimurium.
Data set [13] concerns Salmonella typhimurium. Nature of the data set: Genotoxicity in Salmonella typhimurium TA1535 assessed as number of revertants per plate at 1.5 ug/plate in presence of rat liver S9 fraction by Ames test (reference value: 10). It is filed as toxicity. To be noted: salmonella enterica subsp. enterica serovar typhimurium.
Data set [14] concerns Salmonella typhimurium. Nature of the data set: Genotoxicity in Salmonella typhimurium TA1535 assessed as number of revertants per plate at 500 ug/plate in presence of rat liver S9 fraction by Ames test (reference value: 10). As to conditions: salmonella enterica subsp. enterica serovar typhimurium. It is filed as toxicity.
Data set [15] relates to Salmonella typhimurium. Nature of the data set: Genotoxicity in Salmonella typhimurium TA1537 assessed as number of revertants per plate at 5 ug/plate in absence of rat liver S9 fraction by Ames test (reference value: 19 +/- 9). As to conditions: salmonella enterica subsp. enterica serovar typhimurium. The class given is toxicity.
Data set [16] has as its system Salmonella typhimurium. Description: Genotoxicity in Salmonella typhimurium TA1537 assessed as number of revertants per plate at 5 ug/plate in presence of rat liver S9 fraction by Ames test (reference value: 11 +/- 4). The class given is toxicity. To be noted: salmonella enterica subsp. enterica serovar typhimurium.
Data set [17] concerns Salmonella typhimurium. Description: Genotoxicity in Salmonella typhimurium TA1537 assessed as number of revertants per plate at 5000 ug/plate in presence of rat liver S9 fraction by Ames test (reference value: 11 +/- 4). It is filed as toxicity. To be noted: salmonella enterica subsp. enterica serovar typhimurium.
Data set [18] has as its system Escherichia coli. Nature of the data set: Genotoxicity in Escherichia coli WP2uvrA assessed as number of revertants per plate at 1500 ug/plate in absence of rat liver S9 fraction by Ames test (reference value: 45 +/- 9). The class given is toxicity.
Data set [19] relates to Escherichia coli. Nature of the data set: Genotoxicity in Escherichia coli WP2uvrA assessed as number of revertants per plate at 5000 ug/plate in absence of rat liver S9 fraction by Ames test (reference value: 45 +/- 9). It is filed as toxicity.
For data set [20], the system named is Escherichia coli. Description: Genotoxicity in Escherichia coli WP2uvrA assessed as number of revertants per plate at 5 ug/plate in presence of rat liver S9 fraction by Ames test (reference value: 42 +/- 6). The class given is toxicity.
Data set [21] relates to Lymphocyte. Nature of the data set: Genotoxicity in human lymphocytes assessed as replication index at 355.15 ug/mL after 28 hrs in absence of rat liver S9 fraction by micronucleus assay relative to control. It is filed as toxicity, cell-based. An outline of the steps:
(§2)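 Human lymphocytes exposed for 3 h with or without rat liver S9, or 28 h without S9, with 1% DMSO as vehicle control. Replication index = (binucleated + 2 × multinucleated cells)/total cells. Cytotoxicity (%) = 100 − (RI treated/RI vehicle) × 100.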

Data set [22] concerns Lymphocyte. Nature of the data set: Genotoxicity in human lymphocytes assessed as replication index at 40 ug/mL after 28 hrs in absence of rat liver S9 fraction by micronucleus assay relative to control. The class given is toxicity, cell-based. An outline of the steps:
as §2

Data set [23] has as its system Lymphocyte. Description: Genotoxicity in human lymphocytes assessed as increase in frequency of micronucleated cells at 80 ug/mL after 3 hrs in presence of rat liver S9 fraction by micronucleus assay (reference value: 0.63%). The class given is toxicity, cell-based. To be noted: s9, 3 h.
Data set [24] deals with Lymphocyte. Nature of the data set: Genotoxicity in human lymphocytes assessed as increase in frequency of micronucleated cells at 80 ug/mL after 3 hrs in absence of rat liver S9 fraction by micronucleus assay (reference value: 0.99%). The class given is toxicity, cell-based.
Data set [25] deals with Lymphocyte. Description: Genotoxicity in human lymphocytes assessed as increase in frequency of micronucleated cells at 160 ug/mL after 3 hrs in absence of rat liver S9 fraction by micronucleus assay (reference value: 0.99%). It is filed as toxicity, cell-based.
Data set [26] concerns Lymphocyte. Description: Genotoxicity in human lymphocytes assessed as increase in frequency of micronucleated cells at 355.15 ug/mL after 3 hrs in absence of rat liver S9 fraction by micronucleus assay (reference value: 0.99%). The class given is toxicity, cell-based.
The subject of data set [27] is Rattus norvegicus. Description: Genotoxicity in rat assessed as change in polychromatic erythrocytes in bone marrow at 2000 mg/kg administered via oral gavage measured after 24 hrs post dose by micronucleus assay relative to control. To be noted: in vivo. The class given is toxicity, organism-based.
For data set [28], the system named is Rattus norvegicus. Description: Genotoxicity in rat assessed as change in polychromatic erythrocytes in bone marrow at 2000 mg/kg administered via oral gavage measured after 48 hrs post dose by micronucleus assay relative to control. The class given is toxicity, organism-based. To be noted: in vivo.
The subject of data set [29] is Rattus norvegicus. Nature of the data set: Genotoxicity in rat assessed as micronucleated polychromatic erythrocytes in bone marrow at 1000 mg/kg administered via oral gavage measured after 24 hrs post dose by micronucleus assay (reference value: 0.07 +/- 0.05%). The class given is toxicity, organism-based. As to conditions: in vivo.

As usually defined, the AUC(0-inf) is the area under the concentration-time curve extrapolated to infinity. Read a high AUC(0-inf) as high exposure. The IC50 is the concentration that gives 50% inhibition.

With `Cc1c(Oc2cnc(C(=O)N3CC(O)(C(C)C)C3)cn2)ccc2c1B(O)OC2`, the survival at 11 mg/kg in data set [1] was 20%.

As to `Cc1c(Oc2cnc(C(=O)NC(C)CO)cn2)ccc2c1B(O)OC2` (centres undefined), in data set [2], the survival at 3 mg/kg is 100%. In addition, the survival at 1 mg/kg in [3] is 0%.

`Cc1c(Oc2cnc(C(=O)N3CC(C)(O)C3)cn2)ccc2c1B(O)OC2`: the area under the curve AUC(0-inf) in data set [4] came to 214 µg·h/mL; in data set [5], 168 µg·h/mL. The concentration for half-maximal inhibition (IC50) in [6] came out at 35 nM. For the same compound, the Activity in data set [7] is reported as 15; in data set [8], 13; in [9], 150; in data set [10], 132; in [11] it was 13; in data set [12] it was 5. For the same compound, the Activity in data set [13] is on record as 9; in data set [14], 6; in data set [15] it was 15; in [16], 22; in [17], 9; in data set [18], 33. The Activity was 43 in data set [19]; 37 in data set [20]; 33% in [21]; 7% in [22]; 0.74% in data set [23]; 0.81% in data set [24]. For the same compound, the Activity in data set [25] is 1.18%; in data set [26], 0.85%; in data set [27] it was -4%; in [28] it was -12%; in data set [29], 0.08%.
